Converted amounts (≈) assume the structure as drawn. The source made the active and inactive calls. No cut-off for these calls is given here.
Experiments:
[1] = Cytotoxicity against human Hep2 cells; assay type: functional; conditions: HEp-2, read-out: ED50 (the source's name)
Method in brief: (§1)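 Growth inhibition of cultured cells. Activity is expressed as ED50 in μg/mL.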

L1210 [2] = assay: Antitumor activity against mouse L1210 cells assessed as increase in life span administered from day 1 to day 9 relative to control; assay type: functional; parameters: concentration or dose not given beside the values
Method in brief: (§2)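 In vivo assay in mice bearing leukemia L1210, dosed on days 1–9. Read-out is percent increase in life span of treated leukemic mice over untreated leukemic controls.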

KB [3] = assay: Cytotoxicity against human KB cells; assay type: functional; conditions: read-out: ED50 (the source's name); method in brief: as §1
HEp-2 = assay: Cytotoxicity against human Hep2 cells in presence of 5-amino-1H-imidazole-4-carboxamide; assay type: functional, cell-based
KB [4] = assay: Cytotoxicity against human KB cells in presence of 5-amino-1H-imidazole-4-carboxamide; assay type: functional, cell-based
L1210 [5] = assay: Antitumor activity against mouse L1210 cells assessed as increase in life span at 33 mg/kg administered from day 1 to day 9 relative to control; assay type: functional; method in brief: as §2
L1210 [6] = assay: Antitumor activity against mouse L1210 cells assessed as increase in life span at 14 to 75 mg/kg administered from day 1 to day 9 relative to control; assay type: functional, organism-based

Row | SMILES | EC50 [1] [µg/mL] | Activity (L1210 [2]) [%] | EC50 (KB [3]) [µg/mL] | Activity (HEp-2) | Activity (KB [4]) | Activity (L1210 [5]) [%] | Activity (L1210 [6])
1 | CSc1cc(N)nc2c1ncn2[C@@H]1O[C@H](CO)[C@@H](O)[C@H]1O | > 22 | <15 | > 22 | – | – | – | –
2 | Nc1cc(Cl)c2ncn([C@@H]3O[C@H](CO)[C@@H](O)[C@H]3O)c2n1 | > 22 | <15 | > 22 | – | – | – | –
3 | CSc1cc(N)nc2[nH]cnc12 | > 22 | <15 | > 22 | – | – | – | –
4 | Nc1cc(S)c2ncn([C@@H]3O[C@H](CO)[C@@H](O)[C@H]3O)c2n1 | > 22 | <15 | > 22 | – | – | – | –
5 | CSc1cc(NC(C)=O)nc2[nH]cnc12 | > 22 | <15 | > 22 | – | – | – | –
6 | Nc1cc(Cl)c2nc[nH]c2n1 | 0.3 (≈ 1.78 µM) | – | 1 (≈ 5.93 µM) | Active | Active | 79 | Active
7 | Cc1ccc(S(=O)(=O)/N=c2\cc(Cl)c3ncn4c3n2C[C@H]2O[C@@H]4[C@@H]3OC(C)(C)O[C@@H]32)cc1 | > 22 | <15 | > 22 | – | – | – | –
8 | CC(=O)Nc1cc(Cl)c2nc[nH]c2n1 | > 22 | <15 | > 22 | – | – | – | –

— ChEMBL document CHEMBL3244154, “Synthesis of 1-deaza-6-thioguanosine and 1-deaza-6-(methylthio)guanosine” (1978)
